Measurements gathered from unrelated publications.
Compare with care: the assays were run in different laboratories.
Target: Ephrin type-B receptor 4 (EPHB4, Homo sapiens, UniProt P54760)
Residues used in one study (P54760 16-987): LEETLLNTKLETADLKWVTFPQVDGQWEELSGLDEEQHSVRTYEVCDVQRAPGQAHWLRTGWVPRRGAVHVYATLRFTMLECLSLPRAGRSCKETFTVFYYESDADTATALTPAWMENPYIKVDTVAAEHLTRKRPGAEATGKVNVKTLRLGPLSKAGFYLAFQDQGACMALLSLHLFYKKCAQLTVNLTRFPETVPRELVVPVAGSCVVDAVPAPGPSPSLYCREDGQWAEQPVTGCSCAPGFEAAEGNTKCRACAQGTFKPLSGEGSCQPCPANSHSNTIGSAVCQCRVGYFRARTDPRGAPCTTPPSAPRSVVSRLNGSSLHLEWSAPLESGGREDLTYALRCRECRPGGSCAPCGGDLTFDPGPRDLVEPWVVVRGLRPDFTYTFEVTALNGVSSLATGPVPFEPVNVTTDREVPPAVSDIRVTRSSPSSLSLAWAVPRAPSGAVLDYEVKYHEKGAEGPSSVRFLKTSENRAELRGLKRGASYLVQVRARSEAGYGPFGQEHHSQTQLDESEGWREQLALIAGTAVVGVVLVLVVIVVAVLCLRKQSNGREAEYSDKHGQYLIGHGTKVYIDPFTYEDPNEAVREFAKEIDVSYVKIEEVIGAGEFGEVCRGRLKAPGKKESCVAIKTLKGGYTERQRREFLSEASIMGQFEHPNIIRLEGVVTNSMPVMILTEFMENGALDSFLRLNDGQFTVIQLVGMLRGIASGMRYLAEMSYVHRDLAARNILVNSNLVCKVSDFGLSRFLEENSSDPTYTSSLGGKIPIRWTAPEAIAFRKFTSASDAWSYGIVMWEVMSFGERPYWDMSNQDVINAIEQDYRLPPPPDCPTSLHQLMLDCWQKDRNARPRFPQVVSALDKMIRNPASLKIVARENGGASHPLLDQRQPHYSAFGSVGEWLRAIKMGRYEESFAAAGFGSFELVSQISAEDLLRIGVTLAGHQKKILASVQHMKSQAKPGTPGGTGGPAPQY

SMILES | test | conditions | quantity | value
Cn1cc(-c2cc(F)cc(N3CCn4c(cc5c4CCCC5)C3=O)c2CO)cc(Nc2ccc(N3CCN(C4COC4)CC3)cn2)c1=O | enzyme activity, inhibitor | 0.1 µM | inhibition | 8%
O=c1[nH]c2ccccc2n1C1CCN(Cc2ccc(-c3[nH]c4cc5ncnc5cc4nc3-c3ccccc3)cc2)CC1 | cell-free assay | 0.5 µM | remaining signal | 96.4%
COc1ncccc1-c1cnn2ccc(N3CCN(C(=O)OC(C)C)CC3)nc12 | binding, competition with immobilised ligand | 1 µM | remaining binding | 100%
C#Cc1n[nH]c2c(-c3cn([C@@H](C)c4ccccn4)c(=O)[nH]c3=O)cc(F)cc12 | enzyme activity, inhibitor | 0.1 µM | inhibition | 5.5%
N#CC1(c2ccccn2)CCN(Cc2cc(C(=O)O)c(=O)n3ccccc23)CC1 | cell-free assay, competition with immobilised ligand | 1 µM | remaining binding | 83%
C#Cc1n[nH]c2c(-c3cn([C@@H](C)c4ccccc4)c(=O)[nH]c3=O)cc(F)cc12 | enzyme activity, inhibitor | 0.1 µM | inhibition | 1.4%
Cn1cncc1[C@](O)(COc1ccc(C#N)cc1-c1ccc(OC(F)(F)F)cc1)c1ccc(C#N)cc1 | cell-free assay, competition with immobilised ligand | 1 µM | remaining binding | 98%
COc1cc(Nc2ncc(F)c(Nc3ccc4c(n3)NC(=O)C(C)(C)O4)n2)cc(OC)c1OC | binding, competition with immobilised ligand | 10 µM | inhibition | 50%
Cn1cc(-c2cccc(N3CCc4c(sc5c4CC(C)(C)C5)C3=O)c2CO)cc(Nc2ccncn2)c1=O | enzyme activity, inhibitor | 1 µM | inhibition | 0%
Cc1nn(C)cc1-c1nc2c(N3CCN(Cc4ccc(Cl)cc4)CC3)c(Cl)cnc2[nH]1 | binding, competition with immobilised ligand | 1 µM | remaining binding | 100%
